HTR1E antagonist = 5-HT1E (human) receptor antagonism; P28566; CHO 5-HT1E Ga15 NFAT-bla reporter, FRET, antagonist; inhibition, % at 6 µM; 0.99% of 65,000 active; AID 571;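 active = inhibition above a set limit, the mean inhibition across every tested compound plus 3 SD, cut at about 29% in these data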;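 note: signal is the 460 over 535 nm emission ratio of beta-lactamase substrate; 0% = agonist plus DMSO wells and 100% = wells without agonist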
5-HT1A blocker = antagonists of human 5-HT1a serotonin receptor | 0.68% of 62,000 active | P08908 | CHO 5-HT1a Ga15 NFAT-bla reporter, antagonist mode | inhibition, % at 10 µM | AID 612;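 active = inhibition above the mean of all tested compounds plus 3 SD, cut at about 43% in these data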;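 note: receptor stimulated by 5-CT agonist at 100 nM near EC80; beta-lactamase reporter measured by ratiometric fluorescence of a cleavable substrate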
Target sequence (P08908 whole entry, looked up): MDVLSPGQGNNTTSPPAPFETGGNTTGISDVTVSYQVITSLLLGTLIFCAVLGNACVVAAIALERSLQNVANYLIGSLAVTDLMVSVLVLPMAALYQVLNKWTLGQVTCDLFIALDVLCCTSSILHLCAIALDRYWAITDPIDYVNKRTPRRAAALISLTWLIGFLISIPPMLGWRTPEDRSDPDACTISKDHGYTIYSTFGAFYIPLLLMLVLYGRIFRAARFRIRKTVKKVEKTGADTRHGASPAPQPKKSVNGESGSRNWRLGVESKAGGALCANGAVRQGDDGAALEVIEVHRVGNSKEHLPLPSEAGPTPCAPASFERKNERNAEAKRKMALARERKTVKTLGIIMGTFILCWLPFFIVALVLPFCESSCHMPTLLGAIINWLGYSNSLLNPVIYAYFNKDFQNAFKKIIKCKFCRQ
HTR1A agonist = activates the human 5-HT1a serotonin receptor; CHO 5-HT1a Ga15 NFAT-bla reporter, FRET ratio; 0% basal, 100% maximal reference agonist; 0.56% of 65,000 active; activation, % at 10 µM; P08908;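 active = activation above the screen-wide mean activation plus 3 SD, cut at about 19% in these data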;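 note: 0% = DMSO wells and 100% = 5-CT at EC100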
S1P1 ag pot = S1P1 (human) agonism or agonism potentiation. S1P1 CRE-bla cells, forskolin, beta-lactamase FRET, potentiator mode; S1P1 agonist co-added at EC20, 2 nM; 100% = saturating reference agonist, 0% = basal. 0.57% of 56,000 active. activation, % at 9.5 µM. P21453. AID 449;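 active = activation above a cutoff set at the mean activation of all tested compounds plus 3 SD, cut at about 54% in these data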;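 note: forskolin at 4 µM as EC80 and the EC20 agonist is SEW2871; 100% = SEW2871 at its EC100 plus forskolin at EC80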
5HT1E ag = 5-HT1E (human) receptor agonism. 0.69% of 65,000 active. P28566. activation, % at 6 µM. AID 574. CHO 5-HT1E Ga15 NFAT-bla reporter, FRET; 0% DMSO wells, 100% control agonist wells;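 active = activation above a set limit, the screen-wide mean activation plus 3 SD, cut at about 8.5% in these data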;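 note: 100% = positive control agonist at 1 µM giving full maximal response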
S1P3 agonist = activates the human S1P3 receptor; Q99500; S1P3 NFAT-BLA reporter cells, agonism, FRET ratio; relative to 1 µM S1P, basal subtracted; activation, % at 4.5 µM; 0.1% of 60,000 active;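 active = activation above the screen-wide mean plus 3 SD, cut at about 4.5% in these data, passing the limit was not always enough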
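Measure – % activation relative to 1 µM S1P (100%), per plate · System – stable CHO line with human S1P3, Gα16, NFAT-BLA reporter · Timing – cells plated overnight, compound 4 h 37 °C, substrate 2 h RT · Technique – fluorescent BLA substrate, ex 405 nm, em 460/535 nm ratio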
* = called active by the depositor; / = not tested or not shown. Rows were chosen to be rich in hits. Some 3% of all compounds tested hit in one or more screens of this group.

SMILES	HTR1E antagonist	5-HT1A blocker	HTR1A agonist	S1P1 ag pot	5HT1E ag	S1P3 agonist
CC(C)C1N(c2ccccc2)C(N)=C(C#N)C1(C#N)C#N (stereo not given)	33*	-6	2	1	0	0
COc1ccc(N2C(=O)CCC(C(=O)Nc3cccc(C)n3)C2c2ccc(OC)c(OC)c2)cc1 (stereo not given)	12	0	29*	/	-2	/
On1onc2c3cc(-c4ccccc4)nc3ccc21	33*	50*	0	/	-1	-1
Oc1c(CN2CCCCC2)cc(Br)c2cccnc12	41*	47*	11	15	1	-2
CCCC(=O)NCCSC	1	3	1	-14	1	-2
CCCCn1c(NC(=O)c2ccccc2)c(C#N)c2nc3ccccc3nc21	26	-6	10	-154	8	2
CC(=O)Nc1ccc(S(=O)(=O)NCc2ccc(C(=O)NCc3ccc4c(c3)OCO4)cc2)cc1	3	-10	0	-6	-1	0
Fc1ccc(Cn2nnnc2CN2CCN(C3CCCC3)CC2)cc1	-7	4	-1	-16	-1	0
CCOC(=O)N1CCN(S(=O)(=O)c2ccc(F)c(C(=O)Nc3cccc(C)c3C)c2)CC1	-6	-6	0	-2	0	2
COc1ccccc1NC(=O)C1CC(=O)OC1c1ccccc1 (stereo not given)	-5	6	-4	2	0	0
CCn1c(=S)sc2c(=O)n(-c3ccccc3)c(SCC(=O)NCc3ccco3)nc21	-2	22	-1	/	0	/
CCc1nnc(NC(=O)CCN2C(=O)c3ccccc3S2(=O)=O)s1	-3	-1	1	2	0	0
COc1ccc(CN2CCN(c3cccc(C)c3C)CC2)cc1OC	11	6	29*	/	24*	0
CC(=O)C1=C(O)C(=O)N(C2CCCCC2)C1c1ccccc1 (stereo not given)	-11	-2	0	-16	-1	0
N#Cc1cc2c(=O)n3ccccc3nc2n(CCCN2CCOCC2)c1=O	-34	-24	15	-36	5	4
COc1cccc(CNCc2ccccn2)c1OC	2	-10	-1	-13	11*	-1
Nc1nonc1-c1nc2ccccc2n1CC(=O)N1CCCCC1	5	7	0	15	0	0
CCOc1ccc(NC(=O)CCN2CCN(c3ccccc3)CC2)cc1	23	68*	3	-17	0	-2
O=C(c1cccs1)N1CCN(C2CCN(Cc3ccccc3)CC2)CC1	4	-7	3	-19	0	-1
COc1cccc(OCc2nc3c4cnn(-c5ccccc5)c4ncn3n2)c1	2	0	24*	6	0	-1
CC1=CC(C)(C)Nc2ccc(OC(=O)CN3C(=O)CCC3=O)cc21	19	21	14	42	3	1
COc1cc(C)c(Cl)cc1S(=O)(=O)NCC1CCCO1 (stereo not given)	-9	1	3	-9	0	-1
CCOC(=O)C1CCCN(C(=O)c2cc3nc(-c4cccc(OC)c4)cc(C(F)(F)F)n3n2)C1 (stereo not given)	35*	5	4	/	0	-1
COCCn1nnnc1C(CC(C)C)N1CCN(C(=O)c2ccco2)CC1 (stereo not given)	4	0	-2	10	1	0
O=C(C1CCC(CNS(=O)(=O)c2cccc3cccnc23)CC1)N1CCCC1 (stereo not given)	-8	-10	-1	-4	0	0
Clc1ccc2nc(NC3=NCN(CCN4CCOCC4)CN3)nc(-c3ccccc3)c2c1	-2	-6	-3	-22	1	-1
O=c1c2cc(N3CCOCC3)ccc2[nH]c(=S)n1CCCN1CCCC1	-8	4	-1	/	9.6*	/
COc1ccc(-c2cc(C(=O)N3CCN(C(c4ccccc4)c4ccccc4)CC3)no2)cc1OC	-25	37	-2	0	2	0
Cc1cc(C)n(-c2nncn2/N=C/c2ccccc2F)n1	12	55*	-2	7	-2	-1

Source: PubChem BioAssay
